Data on 19 compounds can be found in ChEMBL document CHEMBL1148578, “Synthesis and biological evaluation of 6-(alkyn-1-yl)furo[2,3-d]pyrimidin-2(3H)-one base and nucleoside derivatives” (J Med Chem, 2006).

Assay [1] concerns Human betaherpesvirus 5. Put plainly: Antiviral activity against human cytomegalovirus Davis strain. The format is functional, organism-based. The settings on record: Human betaherpesvirus 5, Davis. The method, boiled down: (§1)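 Virus was removed and medium with graded compound concentrations was added, in duplicate. After 7 days at 37 °C, cells were ethanol-fixed and Giemsa-stained, and cytopathogenicity was scored microscopically.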

In assay [2] the test system is Human betaherpesvirus 5. As to the kind of experiment: Antiviral activity against human cytomegalovirus AD169 strain. Type of assay: functional, organism-based. The settings on record: Human betaherpesvirus 5, AD169. The method in brief: as §1
A further assay deals with HEL. As to the kind of experiment: Cytotoxic activity against cultured human embryonic lung (HEL) cells. The format is functional. The method, boiled down:
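HEL cells were seeded at 5 × 10³/well and grown for 24 h, then exposed to graded compound concentrations for 3 days at 37 °C. MCC was the lowest concentration giving microscopically visible alteration of cell morphology.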

The test system of assay [3] is Human alphaherpesvirus 3. As to the kind of experiment: Antiviral activity against Varicella-Zoster virus YS/R strain. The conditions noted are these: Human alphaherpesvirus 3, YS/R. The format is functional, organism-based. The method, boiled down:
(§2)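 HEL cell monolayers were infected with VZV (TK⁻ strains YS/R and 07/1) for 2 h. Residual virus was then removed and medium with graded compound concentrations was added, in duplicate. After 5 days at 37 °C, cells were ethanol-fixed and Giemsa-stained, and plaques were counted microscopically.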

Assay [4] concerns Human alphaherpesvirus 3. Put plainly: Antiviral activity against Varicella-Zoster virus YS strain. The format is functional, organism-based. The settings on record: Human alphaherpesvirus 3, YS.
Assay [5] deals with Human alphaherpesvirus 3. Put plainly: Antiviral activity against Varicella-Zoster virus 07/1 strain. Type of assay: functional, organism-based. The settings on record: Human alphaherpesvirus 3, 07/1. The method in brief: as §2

SMILES strings stand for the structures.

Broadly, the EC50 is the midpoint of the concentration-response curve. A higher EC50 goes with a need for much substance. A word on the CC50: it is the concentration at which the toxic effect on the cells reaches its halfway point. A low value points to greater toxicity to the cells. Take `CCCCC#Cc1cc2cn(C)c(=O)nc2o1`: the 50% effective concentration (EC50) in the assay with Human betaherpesvirus 5 [1] is 139 µM; in the assay on Human betaherpesvirus 5 [2], above 217 µM; in the assay on Human alphaherpesvirus 3 [3], above 87 µM; with Human alphaherpesvirus 3 [4], 217 µM; in the assay with Human alphaherpesvirus 3 [5], above 87 µM. For the same compound, the CC50 in the assay with HEL is above 217 µM. The MCC in the assay with HEL is at least 217 µM.

Regarding `CCCCCCCCC#Cc1cc2cn([C@H]3C[C@H](O)[C@@H](CO)O3)c(=O)nc2o1`, the concentration for a half-maximal effect (EC50) in the assay on Human betaherpesvirus 5 [1] is 7.6 µM; in the assay on Human betaherpesvirus 5 [2] it was 7.4 µM; in the assay with Human alphaherpesvirus 3 [3], 6.5 µM; in the assay on Human alphaherpesvirus 3 [4] it was 2.7 µM; with Human alphaherpesvirus 3 [5] it was above 13 µM. The same compound registered a CC50 in the assay with HEL of 77 µM. The compound also registered an MCC in the assay on HEL of 52 µM.

As for `CCCCCCCCCCC#Cc1cc2cn([C@@H]3O[C@H](CO)[C@@H](O)[C@@H]3O)c(=O)nc2o1`, the EC50 in the assay on Human betaherpesvirus 5 [1] is above 12 µM; with Human betaherpesvirus 5 [2], above 12 µM; in the assay on Human alphaherpesvirus 3 [3] it was 5.7 µM; with Human alphaherpesvirus 3 [4] it was at least 16 µM; in the assay with Human alphaherpesvirus 3 [5] it was above 12 µM. Also, the 50% cytotoxic concentration (CC50) in the assay with HEL is 116 µM. Further, the MCC in the assay with HEL came to 46 µM.

`Nc1nc2c(ncn2COC(CO)CO)c(=O)[nH]1` [GANCICLOVIR] registered an EC50 with Human betaherpesvirus 5 [1] of 8.7 µM. In the assay with HEL, this compound came in with a CC50 above 197 µM and an MCC above 197 µM.

Regarding `CCCCCCC#Cc1cc2cn([C@@H]3O[C@H](CO)[C@@H](O)[C@@H]3O)c(=O)nc2o1`, the half-maximal effective concentration (EC50) was above 53 µM in the assay with Human betaherpesvirus 5 [1]; above 53 µM with Human betaherpesvirus 5 [2]; 21 µM in the assay on Human alphaherpesvirus 3 [3]; at least 43 µM in the assay on Human alphaherpesvirus 3 [4]; 34 µM in the assay on Human alphaherpesvirus 3 [5]. In the assay with HEL, this compound displayed a CC50 above 53 µM. Further, the MCC with HEL stood at 133 µM.

Turning to `CCCCCCC#Cc1cc2cn([C@@H]3O[C@H](CO)[C@@H](O)[C@H]3O)c(=O)nc2o1`, the EC50 with Human betaherpesvirus 5 [1] is above 53 µM; in the assay on Human betaherpesvirus 5 [2] it was above 133 µM; in the assay with Human alphaherpesvirus 3 [3], 19 µM; with Human alphaherpesvirus 3 [4], at least 39 µM; in the assay on Human alphaherpesvirus 3 [5] it was 39 µM. For the same compound, the CC50 with HEL is above 133 µM. In the assay with HEL, this compound showed an MCC of at least 133 µM.

In the case of `Nc1nc2c(ncn2COCCO)c(=O)[nH]1` [ACYCLOVIR], in the assay on HEL, the CC50 is above 889 µM and the MCC was above 222 µM.

Consider `CCCCCCCCCCC#Cc1cc2cn(C)c(=O)nc2o1`, for which the EC50 in the assay with Human betaherpesvirus 5 [1], with Human betaherpesvirus 5 [2], in the assay on Human alphaherpesvirus 3 [3], with Human alphaherpesvirus 3 [4] and in the assay with Human alphaherpesvirus 3 [5] was above 150 µM each time. Moreover, the CC50 with HEL was above 150 µM. Moreover, the MCC in the assay with HEL was above 150 µM.

As to `CCCCCCC#Cc1cc2cn(C)c(=O)nc2o1`, the half-maximal effective concentration (EC50) in the assay on Human betaherpesvirus 5 [1] is 37 µM; in the assay with Human betaherpesvirus 5 [2] it was 31 µM; with Human alphaherpesvirus 3 [3], 23 µM; in the assay with Human alphaherpesvirus 3 [4] it was at least 89 µM; in the assay with Human alphaherpesvirus 3 [5], above 77 µM. In the assay with HEL, this compound had a cytotoxic concentration (CC50) above 194 µM. Also, the MCC in the assay with HEL was found to be 194 µM.

Turning to `CCCCCCC#Cc1cc2cn([C@H]3C[C@H](O)[C@@H](CO)O3)c(=O)nc2o1`, the half-maximal effective concentration (EC50) stood at 19 µM with Human betaherpesvirus 5 [1]; 21 µM in the assay with Human betaherpesvirus 5 [2]; 22 µM in the assay with Human alphaherpesvirus 3 [3]; 1.5 µM with Human alphaherpesvirus 3 [4]; 25 µM in the assay on Human alphaherpesvirus 3 [5]. The same compound displayed a CC50 with HEL of 138 µM. In the assay on HEL, the MCC is at least 97 µM.

`O=c1[nH]c(=O)n([C@H]2C[C@H](O)[C@@H](CO)O2)cc1/C=C/Br` [BRIVUDINE] had a CC50 with HEL above 150 µM. Besides, the MCC with HEL was above 150 µM. Moreover, the EC50 with Human alphaherpesvirus 3 [3] is at least 126 µM; in the assay on Human alphaherpesvirus 3 [4], 0.01 µM; in the assay with Human alphaherpesvirus 3 [5], at least 99 µM.

With `CCCCCCCCCCC#Cc1cc2cn([C@H]3C[C@H](O)[C@@H](CO)O3)c(=O)nc2o1`, the 50% effective concentration (EC50) in the assay with Human betaherpesvirus 5 [1] was above 4.8 µM; in the assay on Human betaherpesvirus 5 [2], above 4.8 µM; in the assay on Human alphaherpesvirus 3 [3] it was 2.5 µM; in the assay on Human alphaherpesvirus 3 [4], at least 5.7 µM; in the assay with Human alphaherpesvirus 3 [5] it was at least 6 µM. In the assay on HEL, this compound came in with a CC50 of 36 µM. This compound displayed an MCC in the assay on HEL of 30 µM.

For `CCCCCCCCCCC#Cc1cc2cn([C@@H]3O[C@H](CO)[C@@H](O)[C@H]3O)c(=O)nc2o1`, the concentration for a half-maximal effect (EC50) is above 4.6 µM in the assay with Human betaherpesvirus 5 [1]; above 4.6 µM in the assay on Human betaherpesvirus 5 [2]; 3.5 µM with Human alphaherpesvirus 3 [3]; above 4.6 µM with Human alphaherpesvirus 3 [4]; 4.6 µM with Human alphaherpesvirus 3 [5]. Half-maximal cytotoxicity with HEL (CC50) was put at 44 µM. The MCC with HEL is 12 µM.

In the case of `CCCCC#Cc1cc2cn([C@H]3C[C@H](O)[C@@H](CO)O3)c(=O)nc2o1`, the EC50 with Human betaherpesvirus 5 [1] is above 150 µM; in the assay with Human betaherpesvirus 5 [2], above 150 µM; in the assay with Human alphaherpesvirus 3 [3], 90 µM; in the assay on Human alphaherpesvirus 3 [4] it was 87 µM; with Human alphaherpesvirus 3 [5], at least 135 µM. Besides, the cytotoxic concentration (CC50) in the assay with HEL was above 150 µM. In the assay on HEL, this compound gave an MCC above 150 µM.

Take `CCCCCCCCC#Cc1cc2cn([C@@H]3O[C@H](CO)[C@@H](O)[C@@H]3O)c(=O)nc2o1`: the concentration for a half-maximal effect (EC50) was 12 µM with Human betaherpesvirus 5 [1]; above 12 µM with Human betaherpesvirus 5 [2]; 3.7 µM with Human alphaherpesvirus 3 [3]; at least 11 µM in the assay with Human alphaherpesvirus 3 [4]; 11 µM with Human alphaherpesvirus 3 [5]. This compound also returned a CC50 with HEL above 124 µM. Also, the MCC with HEL was determined as 49 µM.

Consider `CCCCCCCCC#Cc1cc2cn(C)c(=O)nc2o1`, for which the EC50 was above 175 µM in the assay with Human betaherpesvirus 5 [1]; above 175 µM in the assay on Human betaherpesvirus 5 [2]; above 175 µM with Human alphaherpesvirus 3 [3]; above 175 µM with Human alphaherpesvirus 3 [4]; above 70 µM with Human alphaherpesvirus 3 [5]. This compound also yielded a CC50 with HEL above 175 µM. Also, the MCC with HEL is above 175 µM.

Consider `CCCCCCCCC#Cc1cc2cn([C@@H]3O[C@H](CO)[C@@H](O)[C@H]3O)c(=O)nc2o1`, for which the EC50 in the assay on Human betaherpesvirus 5 [1] is at least 9.3 µM; with Human betaherpesvirus 5 [2], 7.3 µM; in the assay on Human alphaherpesvirus 3 [3], 6.2 µM; in the assay on Human alphaherpesvirus 3 [4], above 12 µM; in the assay on Human alphaherpesvirus 3 [5], at least 12 µM. The compound also had a cytotoxic concentration (CC50) in the assay on HEL of 62 µM. In the assay with HEL, this compound registered an MCC of 49 µM.

Regarding `CCCCC#Cc1cc2cn([C@@H]3O[C@H](CO)[C@@H](O)[C@@H]3O)c(=O)nc2o1`, the EC50 is above 144 µM in the assay on Human betaherpesvirus 5 [1]; above 144 µM with Human betaherpesvirus 5 [2]; 63 µM in the assay with Human alphaherpesvirus 3 [3]; above 144 µM with Human alphaherpesvirus 3 [4]; above 144 µM in the assay on Human alphaherpesvirus 3 [5]. The compound also gave a 50% cytotoxic concentration (CC50) in the assay on HEL above 144 µM. Further, the MCC in the assay on HEL was above 144 µM.

Turning to `CCCCC#Cc1cc2cn([C@@H]3O[C@H](CO)[C@@H](O)[C@H]3O)c(=O)nc2o1`, the concentration for a half-maximal effect (EC50) was above 144 µM in the assay with Human betaherpesvirus 5 [1]; above 144 µM with Human betaherpesvirus 5 [2]; 52 µM with Human alphaherpesvirus 3 [3]; at least 113 µM in the assay with Human alphaherpesvirus 3 [4]; 144 µM in the assay on Human alphaherpesvirus 3 [5]. For the same compound, in the assay with HEL, the CC50 is above 144 µM. In the assay with HEL, this compound yielded an MCC above 144 µM.
